Reference: PubChem BioAssay
Active and inactive are the calls of the source.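 The calls were made as follows, unless noted: active = inhibition at or above 50% relative to wild type and mutant plate controls; inactive = inhibition below 50%.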

Legend:
[1] = inhibitors of TNFa-induced NFkB p65 translocation, primary screen, imaging, HUVEC, MLSMR starter and 10KST1 sets (AID 438;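 active = inhibition above 20% together with a positive visual image hit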;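 also: compound added about 3h40 before a 20 min TNFalpha stimulation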;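 as to inhibition: signal is the nuclear over cytoplasmic p65 intensity ratio per well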); settings: HUVEC TNFa-induced p65 nuclear translocation; cell count: measured here: nuclei count (cytotoxicity indicator), at 2.08 µM; inhibition: at 2 µM, stronger effect = higher value, 0% TNFa-plus-vehicle, 100% no-TNFa wells
[2] = endothelial E-selectin expression blockers – imaging, HUVEC, immunofluorescence, MLSMR starter and 10KST1 sets, primary screen (AID 487;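 active = visually confirmed hit in the image check and inhibition above 20%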;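 as to inhibition: signal is fraction of cell area covered by stained E-selectin grains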;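 as to nuclei count: 100% = median nuclei count of all wells on the same plate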); settings: HUVEC TNFalpha-induced E-selectin immunofluorescence imaging, at 2 µM; inhibition: stronger effect = higher value; nuclei count: measured here: cell number, toxicity
[3] = Primary imaging screen for DUSP6 inhibitors that restore phospho-Erk in transfected HeLa cells, chemical complementation (AID 609;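 active = compounds giving at least 50% inhibition in the cell-based MKP-3 phosphatase rescue imaging test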;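 as to inhibition: phospho-Erk level distribution per well compared with pooled transfected vehicle control wells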); settings: HeLa MKP-3 transfected, phospho-Erk imaging KS statistic, at 10 µM, cells stimulated with TPA for 15 min
[4] = target: Dual specificity protein phosphatase 6 (Homo sapiens) (UniProt Q16828); experiment: as above; settings: HeLa MKP-3 transfected, phospho-Erk imaging KS statistic; at 10 µM; stronger effect = higher value; cells stimulated with TPA for 15 min
[5] = target: Voltage-gated potassium channel subunit beta-2 (Rattus norvegicus) (UniProt P62483); experiment: inhibitors of rat Kvbeta2 reductase activity – biochemical, NADPH fluorescence, primary screen (AID 622;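 active = fluorescence slope higher than the sample average by over 3 SD, cut at about -0.22 in these data, passing the limit was not always enough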;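 also: slope of raw intensity against log time taken from 70 to 1610 s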); settings: recombinant KvBeta, 4-cyanobenzaldehyde reduction, at 10 µM, stronger effect = higher value
[6] = target: Voltage-gated potassium channel subunit beta-2 (Rattus norvegicus) (UniProt P62483); experiment: enhancers of rat Kvbeta2 NADPH turnover – biochemical, NADPH fluorescence, primary screen (AID 623;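 active = NADPH fluorescence slope more negative than the mean of all samples by about 3 SD, 99.7% confidence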;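 also: fluorescence intensity change per second fitted from 20 to 320 s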); settings: Recombinant KvBeta, NADPH fluorescence decrease slope, 10 min; at 10 µM; stronger effect = lower value
[7] = target: Alpha-2C adrenergic receptor (Homo sapiens) (UniProt P18825); experiment: compounds altering alpha2C-coupled GIRK flux – cell-based, HEK293 alpha2C/GIRK1/2, thallium flux, primary screen (AID 624;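 active = fluorescence slope after compound addition differing from the mean of all screened samples at 99.7% confidence, in either direction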;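 also: slope of fluorescence ratio to pre-addition baseline per second over 15 to 24 s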); settings: thallium flux BTC fluorescence, at 10 µM, actives lie on both sides
[8] = inhibitors of larval lipid processing in zebrafish, primary screen, whole organism, PED6 fluorescence, gall bladder and intestine (AID 686;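 active = a full or partial loss of lipid-probe fluorescence in the fish gall bladder, intestine or both, judged by eye; inactive = no fluorescence loss, or compound toxic to the fish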;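 also: larvae 5 to 7 days old with five fish per well; signal comes from phospholipase A2 cleavage of quenched PED6 carried via bile; overnight exposure to compound and PED6 before scoring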); settings: Zebrafish larvae PED6 lipid processing, fluorescence scoring; screened at 20 µM (by protocol)
How it was run: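 System: live zebrafish larvae aged 5-7 days, whole organism; measure: graded gall bladder and intestinal fluorescence inhibition per well; incubation: overnight exposure; reagent: ingested quenched lipid PED6 at 100 nM; signal: By-eye fluorescence microscopy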

[9] = loss of swimming-algae plug formation – whole organism, Chlamydomonas reinhardtii, WT vs cilia-less mutant, absorbance, 96-well, primary screen (AID 463189); settings: Chlamydomonas reinhardtii gravitaxis, OD600 absorbance, 2 days; at 10 µM; stronger effect = higher value;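 also: 0% = wild type cc124 cells in DMSO and 100% = ciliumless bld1 mutant cells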
[10] = measured here: cell density z-score
[11] = measured here: nuclear c-Myc green intensity z-score
[12] = measured here: nuclear pErk red intensity z-score, stronger effect = higher value

Alpha-2C adrenergic receptor (Homo sapiens), sequence (P18825 whole entry, looked up): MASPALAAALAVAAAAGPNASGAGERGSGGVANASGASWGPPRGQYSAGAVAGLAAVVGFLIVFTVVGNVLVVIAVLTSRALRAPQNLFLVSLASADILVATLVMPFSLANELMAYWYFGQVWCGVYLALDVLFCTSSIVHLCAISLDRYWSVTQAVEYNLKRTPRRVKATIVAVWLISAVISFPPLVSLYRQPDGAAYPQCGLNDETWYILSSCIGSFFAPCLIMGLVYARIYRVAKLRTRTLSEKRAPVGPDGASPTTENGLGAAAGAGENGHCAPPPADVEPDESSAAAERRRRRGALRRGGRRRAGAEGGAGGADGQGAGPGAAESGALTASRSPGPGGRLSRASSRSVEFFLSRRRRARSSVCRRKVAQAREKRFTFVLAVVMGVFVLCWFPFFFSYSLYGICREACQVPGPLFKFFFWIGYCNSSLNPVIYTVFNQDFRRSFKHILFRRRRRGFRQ
Dual specificity protein phosphatase 6 (Homo sapiens), sequence (Q16828 whole entry, looked up): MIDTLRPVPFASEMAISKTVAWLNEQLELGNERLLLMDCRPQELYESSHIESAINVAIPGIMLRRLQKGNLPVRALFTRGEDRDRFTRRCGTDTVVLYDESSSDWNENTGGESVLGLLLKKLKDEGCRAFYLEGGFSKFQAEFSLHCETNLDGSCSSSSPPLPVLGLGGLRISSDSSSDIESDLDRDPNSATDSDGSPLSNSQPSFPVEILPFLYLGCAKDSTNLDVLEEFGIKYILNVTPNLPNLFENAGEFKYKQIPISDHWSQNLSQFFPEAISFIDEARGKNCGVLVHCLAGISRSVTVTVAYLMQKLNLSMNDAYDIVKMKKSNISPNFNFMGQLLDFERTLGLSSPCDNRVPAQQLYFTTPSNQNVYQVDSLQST
Voltage-gated potassium channel subunit beta-2 (Rattus norvegicus), sequence (P62483 whole entry, looked up): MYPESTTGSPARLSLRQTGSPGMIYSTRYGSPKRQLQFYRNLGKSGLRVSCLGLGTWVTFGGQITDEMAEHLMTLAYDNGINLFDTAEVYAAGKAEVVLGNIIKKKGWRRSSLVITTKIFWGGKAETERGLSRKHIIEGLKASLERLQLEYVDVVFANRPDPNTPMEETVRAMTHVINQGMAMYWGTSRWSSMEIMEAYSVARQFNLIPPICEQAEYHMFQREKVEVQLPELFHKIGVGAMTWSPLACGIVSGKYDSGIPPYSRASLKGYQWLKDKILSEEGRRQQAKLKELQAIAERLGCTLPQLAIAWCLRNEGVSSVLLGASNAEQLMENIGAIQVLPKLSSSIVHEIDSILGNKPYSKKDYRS

Structure (SMILES)	cell count [1]	inhibition [1]	inhibition [2]	nuclei count [2] [%]	z-score [3, 10]	z-score [3, 11]	z-score [3, 12]	inhibition [4]	fluorescence slope [5]	NADPH fluorescence slope [6]	slope [7]	outcome [8]	inhibition [9]
C/C(=N\O)C1(C)N(O)C(C)(C)C(c2ccco2)=[N+]1[O-] (stereo not given)	428	-2.8% (inactive)	-112% (inactive)	131	0.73	-1.17	-0.0605	13.2% (inactive)	-0.486 (inactive)	-3.2e-05 (inactive)	0.00518 (inactive)	inactive	14.5% (inactive)
Cn1nnnc1SCC(=O)NCC(=O)c1ccccc1	527	-4.5% (inactive)	-74.2% (inactive)	146	0.246	-1.91	0.111	-7.01% (inactive)	-0.527 (inactive)	-6.9e-05 (inactive)	0.00467 (inactive)	inactive	10.2% (inactive)
CCOC(=O)c1c(N)sc2c1CCC1C(=O)N(C3CCCCC3)C(=O)C21 (stereo not given)	593	-15.5% (inactive)	-59.6% (inactive)	170	-0.619	-0.159	0.799	-11% (inactive)	-0.362 (inactive)	-3.1e-06 (inactive)	0.0048 (inactive)	inactive	-3.12% (inactive)
CNc1ccccc1-c1nc2ccccc2n(C)c1=O	545	1.8% (inactive)	-41.8% (inactive)	154	0.495	-0.326	0.207	14% (inactive)	-0.488 (inactive)	-7.9e-05 (inactive)	0.00346 (inactive)	active; weak signal in gallbladder and intestine	16% (inactive)
COc1ccc(C(=O)C(CN2CCCC2)c2ccccc2)cc1 (stereo not given)	653	-4.3% (inactive)	0.2% (inactive)	178	-0.885	0.507	1.21	1.75% (inactive)	-0.521 (inactive)	-8.7e-05 (inactive)	0.00506 (inactive)	inactive	5.7% (inactive)
CSc1nc2sc3c(c2c(=O)n1C1CCCCC1)CCN(C)C3	563	1.3% (inactive)	-69.6% (inactive)	107	0.231	0.631	-1.25	9.82% (inactive)	-0.375 (inactive)	-2.1e-06 (inactive)	0.00516 (inactive)	inactive	-15.6% (inactive)
O=C(O)C1CSC(CCc2ccccc2)N1 (stereo not given)	633	-7.7% (inactive)	-34.8% (inactive)	140	-0.486	0.112	1.29	7.83% (inactive)	-0.459 (inactive)	-0.000276 (inactive)	0.00538 (inactive)	inactive	8.25% (inactive)
COc1ccc(-c2nc3n(c2Br)CCC3)cc1	587	-14.6% (inactive)	-22.2% (inactive)	162	1.1	0.741	-1.03	39% (inactive)	-0.503 (inactive)	-2.6e-05 (inactive)	0.00527 (inactive)	inactive	49.9% (inactive)
Cc1occc(=O)c1OC(=O)Nc1ccccc1	477	-8.6% (inactive)	-106% (inactive)	154	-0.12	2.47	-1.69	14% (inactive)	-0.524 (inactive)	-2.3e-05 (inactive)	0.00424 (inactive)	inactive	-3.66% (inactive)
Oc1ccc2c(c1)C1CCCC1(N1CCOCC1)O2 (stereo not given)	414	0.7% (inactive)	-83.5% (inactive)	128	0.996	-0.205	-1.79	3.42% (inactive)	-0.458 (inactive)	-0.000124 (inactive)	0.005 (inactive)	inactive	-3.55% (inactive)
O=C(CCC(=O)CCN1CCCCC1)CCN1CCCCC1	641	-2.1% (inactive)	5.3% (inactive)	170	-0.3	1.66	0.253	15.1% (inactive)	-0.506 (inactive)	-0.000129 (inactive)	0.00498 (inactive)	inactive	12.4% (inactive)
COc1cc(C2C(C#N)=C(N)Oc3cc(C)n(Cc4ccccn4)c(=O)c32)cc2c1OCO2 (stereo not given)	433	6.2% (inactive)	-56.2% (inactive)	88.8	-2.67	-0.393	1.97	11.4% (inactive)	-0.442 (inactive)	-1.2e-05 (inactive)	0.00753 (inactive)	inactive	-11.1% (inactive)
COC(=O)COn1c(SCC(=O)OC)nc2ccccc2c1=O	300	-3.5% (inactive)	-6.8% (inactive)	89.2	-1.82	0.261	0.27	-8.59% (inactive)	-0.442 (inactive)	-0.000116 (inactive)	0.00782 (inactive)	inactive	-12.1% (inactive)
N#CC1=C2SCC(O)(c3ccccc3)N2C(=O)CC1c1ccccc1 (stereo not given)	487	0.4% (inactive)	-39.3% (inactive)	98.1	-0.384	-0.62	2.84	-3.98% (inactive)	-0.459 (inactive)	-0.00022 (inactive)	0.00444 (inactive)	inactive	13.3% (inactive)
CCOc1ccc(-c2nnc3sc(-c4ccccc4OC)nn23)cc1	613	-5.4% (inactive)	36% (inactive)	174	-0.391	2.01	-1.56	-9.66% (inactive)	-0.403 (inactive)	-0.000132 (inactive)	0.00485 (inactive)	inactive	0.927% (inactive)
c1ccc(N2CCN(c3nc(NCc4ccco4)c4ccccc4n3)CC2)cc1	579	0.1% (inactive)	-25.4% (inactive)	219	0.527	-0.848	2.43	-4.7% (inactive)	-0.35 (inactive)	-2.5e-05 (inactive)	0.00337 (inactive)	inactive	35.9% (inactive)
CCC(C)Nc1nc(-c2cccc(OC)c2O)nc2ccccc12 (stereo not given)	570	3.5% (inactive)	-68.3% (inactive)	152	-0.862	-0.242	1.22	1.6e-07% (inactive)	-0.394 (inactive)	-5e-05 (inactive)	0.00426 (inactive)	inactive	65.6% (active)
Cc1cc(C)c(C#N)c(SCC(=O)NC2CC2)n1	646	-7.6% (inactive)	-12% (inactive)	154	2.42	-0.939	0.0715	2.92% (inactive)	-0.444 (inactive)	-5.6e-05 (inactive)	0.00581 (inactive)	inactive	0.954% (inactive)
CC(=NC1CCCC1)c1c(C)[nH]n(-c2nc3ccccc3s2)c1=O	573	3.4% (inactive)	54.6% (inactive)	142	0.859	0.776	-1.4	-1.12% (inactive)	-0.469 (inactive)	-0.000261 (inactive)	0.00463 (inactive)	inactive	6.63% (inactive)
COCCCn1c2nc3ccccc3nc2c2c(=O)n(CC3CCCO3)cnc21 (stereo not given)	561	-24.2% (inactive)	-93.6% (inactive)	148	0.117	-0.113	-0.0537	2.92% (inactive)	-0.368 (inactive)	-1.9e-05 (inactive)	0.00353 (inactive)	inactive	9.15% (inactive)
CCOC(=O)C(NC=O)(NC(C)(C)C)C(=O)OCC	520	-16.1% (inactive)	-227% (inactive)	188	-0.692	0.27	0.909	-8.95% (inactive)	-0.493 (inactive)	-5.5e-05 (inactive)	0.00503 (inactive)	inactive	-1.22% (inactive)
Cn1c(=O)oc2cc(C(=O)c3ccccc3)ccc21	442	-7.7% (inactive)	-42.8% (inactive)	177	0.0253	-0.374	-0.71	1.04% (inactive)	-0.332 (inactive)	-3.5e-05 (inactive)	0.00473 (inactive)	inactive	-6.29% (inactive)
CCOc1ccc(-c2nnc3sc(COc4ccccc4)nn23)cc1	502	-11.7% (inactive)	-288% (inactive)	155	-0.358	-0.85	1.78	-15% (inactive)	-0.405 (inactive)	-0.000151 (inactive)	0.00528 (inactive)	inactive	53.8% (active)
COc1cc(NC2=CC(=O)CC(C)(C)C2)cc(OC)c1OC	584	-15% (inactive)	-72.4% (inactive)	141	-0.351	-0.143	0.715	-1.98% (inactive)	-0.488 (inactive)	-3.8e-05 (inactive)	0.00597 (inactive)	inactive	-4.05% (inactive)
COc1ccc(Cn2c(=O)c3c(nc(NCCO)n3C)n(C)c2=O)cc1	336	-3.5% (inactive)	-129% (inactive)	131	-0.216	1.13	0.242	-0.624% (inactive)	-0.369 (inactive)	3.5e-05 (inactive)	0.00827 (inactive)	inactive	-14.7% (inactive)
